Columns and labels:
[1] = biological target: T1, Phospholipase A2, major isoenzyme (Sus scrofa, UniProt P00592); test: In vitro inhibition of porcine pancreatic phospholipase A2 evaluated by monomeric substrate assay; not active at the highest concentration tested
In short: (§1)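 The monomeric thioester substrate was used at 5.44 mM, below its CMC of 14 mM. The assay also held 0.2 mM DTNB, 0.25 mM CaCl2 and 0.5 μg/mL porcine pancreatic PLA2 in 10 mM sodium phosphate pH 7.5. Inhibitor or methanol made up 2.5% of the volume. Rates were followed over 16 h at about 22 °C. Inhibition was calculated against solvent controls after subtracting nonenzymic hydrolysis.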

[2] = biological target: T1, Phospholipase A2, major isoenzyme; test: In vitro inhibition of porcine pancreatic phospholipase A2 evaluated by monomeric substrate assay; in short: as §1
[3] = biological target: T1, Phospholipase A2, major isoenzyme; test: In vitro inhibition of porcine pancreatic phospholipase A2 evaluated by Deoxycholate-phospholipid mixed micelle assay
In short: (§2)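 Porcine pancreatic PLA2 at 0.074 μg/mL, with 2 mM CaCl2, 2.4 mM sodium deoxycholate and 100 μM 1-stearoyl-2-arachidonoyl-L-phosphatidylcholine traced with 22 000 dpm 1-stearoyl-2-[14C]arachidonoyl-PC, in 50 mM Tris-HCl pH 8.2. Inhibitor was added in methanol at 1% of assay volume. After 8 min at 37 °C, released [14C]arachidonic acid was extracted and counted by scintillation, under hopping-kinetics conditions.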

[4] = biological target: Phospholipase A2, major isoenzyme (Sus scrofa) (UniProt P00592); test: In vitro inhibition of porcine pancreatic phospholipase A2 by Deoxycholate-phospholipid mixed micelle assay at 30 uM
Chain of Phospholipase A2, major isoenzyme (Sus scrofa) (P00592 23-146 limits assumed): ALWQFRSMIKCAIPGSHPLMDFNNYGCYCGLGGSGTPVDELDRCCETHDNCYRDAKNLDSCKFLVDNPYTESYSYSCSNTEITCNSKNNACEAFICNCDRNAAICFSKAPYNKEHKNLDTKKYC

[5] = biological target: T1, Phospholipase A2, major isoenzyme; test: In vitro inhibition of porcine pancreatic phospholipase A2 evaluated by Deoxycholate-phospholipid mixed micelle assay; not active at the highest concentration tested; in short: as §2

T1 sequence (P00592 whole entry): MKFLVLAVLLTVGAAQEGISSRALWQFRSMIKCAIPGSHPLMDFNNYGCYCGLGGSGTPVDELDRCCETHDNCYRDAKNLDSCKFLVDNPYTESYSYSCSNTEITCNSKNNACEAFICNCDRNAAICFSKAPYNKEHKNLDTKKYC

| SMILES | IC50 [2] [µM] | IC50 [3] [µM] | IC50 [5] | further results |
| --- | --- | --- | --- | --- |
| CCCCCC/C=C/CC(=O)N[C@H](COP(=O)([O-])OCC[N+](C)(C)C)CC(C)C |  |  |  | IC50 [1]: Not Active |
| CCCCCC/C=C/CC(=O)N[C@@H](COP(=O)([O-])OCC[N+](C)(C)C)CC(C)C | 6 |  |  |  |
| CCCCCCCCCCCCCCCC(=O)N[C@@H](COP(=O)(O)O)Cc1ccccc1 | 5 |  |  | inhibition [4]: 42% |
| CC(C)C[C@H](COP(=O)([O-])OCC[N+](C)(C)C)NC(=O)Cc1ccc2ccccc2c1 | 160 |  | Not Active |  |
| CCCCCCCCCCCCCCCC(=O)OCC(COP(=O)(O)OCCO)NC(=O)CCCCCCCCCCCCC (stereo unspecified) | 0.03 | 3.5 |  |  |
| CCCCCCCCCCCCCCCCCCOC[C@H](COP(=O)([O-])OCC[N+](C)(C)C)NC(=O)CCCCCCCCCCCCCCC |  | 15 |  |  |
| C[N+](C)(C)CCOP(=O)([O-])OCCNC(=O)c1ccc2ccccc2c1 |  |  | Not Active |  |
| C[N+](C)(C)CCOP(=O)([O-])OCCNC(=O)Cc1ccc2ccccc2c1 | > 1000 |  | Not Active |  |

Second part, led by results:

| IC50 [2] [µM] | IC50 [3] [µM] | IC50 [5] | SMILES | further results |
| --- | --- | --- | --- | --- |
| 0.03 | 2.6 |  | CCCCCCCCCCCCCCCC(=O)N[C@@H](COP(=O)(O)OCCO)CC(C)C |  |
| 1.4 | 189 |  | CCCCCCCCCCCCCCCC(=O)N[C@H](C)COP(=O)([O-])OCC[N+](C)(C)C |  |
| 0.23 | 30 |  | CCCCCCCCCCCCCCCC(=O)N[C@@H](COP(=O)([O-])OCC[N+](C)(C)C)CC(C)C |  |
| 4 | 300 |  | CCCCCCCCCCCCCCCC(=O)NCCOP(=O)([O-])OCC[N+](C)(C)C |  |
| 4.5 |  | Not Active | CCCCCCCCCCCCCCCC(=O)N[C@H](COP(=O)([O-])OCC[N+](C)(C)C)CC(C)C |  |
| 10 |  |  | CCCCCCCCCCCCCCCC(=O)N[C@@H](COP(=O)(O)O)CC(C)C | inhibition [4]: 22% |
|  |  | Not Active | CCCCCCCCCCCC(=O)NCCOP(=O)([O-])OCC[N+](C)(C)C | IC50 [1]: Not Active |

Reference: ChEMBL document CHEMBL1126273, “Design and synthesis of some substrate analogue inhibitors of phospholipase A2 and investigations by NMR and molecular modeling into the binding interactions in the enzyme-inhibitor complex” (J Med Chem, 1992)
